Shown are actives, neighbours in structure and some others; about 2.8% of the full set was active somewhere.
PAFAH2 FP inh = PAFAH2 (human) inhibition. 0.99% of 340,000 active. Q99487. inhibition, % at 3.39 µM. recombinant PAFAH2, FP-rhodamine activity probe, fluorescence polarization;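 active = inhibition above the mean over all tested compounds plus 3 SD, cut at about 30% in these data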;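 also: inhibitors block probe labeling of enzyme so polarization drops; 0% = enzyme with DMSO and 100% = wells lacking PAFAH2 protein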
ASAP1 GAP inh = inhibitors of human ASAP1 ArfGAP activity | 0.19% of 360,000 active | ASAP1-stimulated ARF1 GTP hydrolysis, GDP FP detection | inhibition, % at 16.5 µM | AID 624377; in the data active = inhibition above about 25%;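 also: 0% = vehicle with enzyme and substrate and 100% = no enzyme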
Target sequence (Q9ULH1 325-724 limits assumed): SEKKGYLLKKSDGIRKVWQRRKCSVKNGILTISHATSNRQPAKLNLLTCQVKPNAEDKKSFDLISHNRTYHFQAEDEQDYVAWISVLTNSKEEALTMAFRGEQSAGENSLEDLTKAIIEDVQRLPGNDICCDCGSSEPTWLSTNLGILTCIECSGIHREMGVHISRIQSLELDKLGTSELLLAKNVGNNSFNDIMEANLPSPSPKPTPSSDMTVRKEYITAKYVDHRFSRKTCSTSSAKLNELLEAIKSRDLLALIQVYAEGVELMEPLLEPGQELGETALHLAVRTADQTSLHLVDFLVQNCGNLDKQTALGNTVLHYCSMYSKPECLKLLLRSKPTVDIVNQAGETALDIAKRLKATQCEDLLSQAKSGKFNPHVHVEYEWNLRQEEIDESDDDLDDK
PAFAH1B3 inh = PAFAH1B3 (human) inhibition. Q15102. 0.28% of 340,000 active. inhibition, % at 3.39 µM. AID 492972. recombinant PAFAH1B3, FP-rhodamine probe, fluorescence polarization;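 active = inhibition above the screen-wide average of all tested compounds plus 3 SD, cut at about 25% in these data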;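 also: 0% = enzyme with DMSO only and 100% = wells lacking PAFAH1B3 protein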
pPAFAH FP inh = inhibitors of human plasma PAF acetylhydrolase (pPAFAH). inhibition, % at 3.39 µM. recombinant pPAFAH, FP-rhodamine probe fluorescence polarization. Q13093. 1.5% of 330,000 active;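 active = inhibition above the mean inhibition across the screen plus 3 SD, cut at about 25% in these data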;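 also: inhibitors block binding of the rhodamine activity-based probe so polarization drops; 0% = enzyme with DMSO and 100% = wells lacking pPAFAH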
ARFGAP1 inhibitor = rat ARFGAP1 inhibition. Q62848. Arfgap1-stimulated ARF1 GTP hydrolysis, GDP FP detection. inhibition, % at 16.5 µM. 0.26% of 360,000 active. AID 651572;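 active = inhibition above a per-plate limit, mean inhibition of low control wells plus 3 SD, cut at about 25% in these data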;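 also: 0% = DMSO wells with enzyme and 100% = wells lacking Arfgap1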
Target sequence (Q62848 1-136 limits assumed): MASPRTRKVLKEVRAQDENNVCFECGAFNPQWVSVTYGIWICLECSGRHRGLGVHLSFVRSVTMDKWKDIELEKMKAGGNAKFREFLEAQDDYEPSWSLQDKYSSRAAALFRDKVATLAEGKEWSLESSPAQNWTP
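material = rat Arfgap1 catalytic domain, aa 1-136 | also added = human ARF1(Δ1-17)-GTP substrate | compound dosing = one concentration, 16.5 µM, DMSO 1.26% | times = GTP hydrolysis reaction 2 h at 25 °C | measured by = FP, GDP Alexa 633 tracer displaced from anti-GDP antibody, 620/688 nm | evaluation = percent inhibition of Arfgap1-stimulated GTP hydrolysis | replication = single well per compound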
PAFAH1B2 inh = inhibitors of human PAFAH1B2 | 1.2% of 340,000 active | AID 492953 | inhibition, % at 3.39 µM | recombinant PAFAH1B2, FP-rhodamine activity probe, fluorescence polarization;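 active = inhibition above the mean of all tested compounds plus 3 SD, cut at about 24% in these data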;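 also: 0% = enzyme with DMSO and 100% = wells lacking PAFAH1B2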
Starred values were filed as active, the others as inactive.

What do the screens show for `O=C(CN1CCN(C(=O)c2ccc(OCc3cn4ccccc4n3)cc2)CC1)Nc1cccc(F)c1`?
PAFAH2 FP inh: 3; ASAP1 GAP inh: 8; PAFAH1B3 inh: 4; pPAFAH FP inh: -1; ARFGAP1 inhibitor: 1; PAFAH1B2 inh: 2

What do the screens show for `Cc1ccc(N2CC(C(=O)Nc3nc4ccc(S(C)(=O)=O)cc4s3)CC2=O)cc1C` (stereo unspecified)?
PAFAH2 FP inh: -4; ASAP1 GAP inh: 8; PAFAH1B3 inh: -4; pPAFAH FP inh: 0; ARFGAP1 inhibitor: -1; PAFAH1B2 inh: 10

How did O=C(COC(=O)c1cc(-c2ccco2)nc2ccccc12)NCc1ccccc1 do in these assays?
PAFAH2 FP inh: 4; ASAP1 GAP inh: 6; PAFAH1B3 inh: 1; pPAFAH FP inh: 34*; ARFGAP1 inhibitor: 13; PAFAH1B2 inh: -3

What do the screens show for `CN(Cc1cccs1)C(=O)CCNS(=O)(=O)c1ccc(Br)cc1`?
PAFAH2 FP inh: 10; ASAP1 GAP inh: 17; PAFAH1B3 inh: 14; pPAFAH FP inh: 4; ARFGAP1 inhibitor: 0; PAFAH1B2 inh: 32*

How did CCCCC1OC23CCCCC2C(C#N)(C(=N)O3)C1(C#N)C#N (stereo unspecified) do in these assays?
PAFAH2 FP inh: 36*; ASAP1 GAP inh: -2; PAFAH1B3 inh: 26*; pPAFAH FP inh: 5; ARFGAP1 inhibitor: 3; PAFAH1B2 inh: 30*

How did COC(=O)c1sccc1NC(=O)CSc1ccc(Cl)cc1 do in these assays?
PAFAH2 FP inh: -6; ASAP1 GAP inh: -3; PAFAH1B3 inh: -12; pPAFAH FP inh: 8; ARFGAP1 inhibitor: -6; PAFAH1B2 inh: 29*

How did CCOc1ccccc1N1CC(O)=C(c2nc3ccccc3s2)C1=N do in these assays?
PAFAH2 FP inh: 14; ASAP1 GAP inh: -6; PAFAH1B3 inh: 0; pPAFAH FP inh: 33*; ARFGAP1 inhibitor: 2; PAFAH1B2 inh: 1

What do the screens show for `COc1cc(Cl)ccc1OCc1cc(C(=O)N[C@H]2CCCCNC2=O)no1`?
PAFAH2 FP inh: -5; ASAP1 GAP inh: 5; PAFAH1B3 inh: 12; pPAFAH FP inh: 8; ARFGAP1 inhibitor: -9; PAFAH1B2 inh: 4

Results for Cc1ccc(C)c(SCC(=O)OCC(=O)NCc2ccccc2)c1 ?
PAFAH2 FP inh: 3; ASAP1 GAP inh: -2; PAFAH1B3 inh: 2; pPAFAH FP inh: 25*; ARFGAP1 inhibitor: -4; PAFAH1B2 inh: -4

What do the screens show for `C=CCNC(=O)CSCc1ccc(Br)cc1`?
PAFAH2 FP inh: 2; ASAP1 GAP inh: -4; PAFAH1B3 inh: 2; pPAFAH FP inh: 1; ARFGAP1 inhibitor: 14; PAFAH1B2 inh: 27*

How did CN(CCCn1ccc(N)nc1=O)Cc1ccco1 do in these assays?
ASAP1 GAP inh: -3; ARFGAP1 inhibitor: -11

Results for CCCCC[C@H](C)N1C[C@@H](COCc2ccccc2)Oc2cc(N3CCC[C@H]3C(N)=O)ccc2S1(=O)=O ?
ASAP1 GAP inh: -7; ARFGAP1 inhibitor: -4

How did N#CC1=C(N)Oc2ccc3ccc(O)cc3c2C1c1ccsc1 (stereo unspecified) do in these assays?
PAFAH2 FP inh: 98*; ASAP1 GAP inh: -6; PAFAH1B3 inh: 114*; ARFGAP1 inhibitor: 22; PAFAH1B2 inh: 93*

Results for Cc1ccc(S(=O)(=O)c2nc(S(=O)(=O)c3ccccc3)sc2N2CCN(C)CC2)cc1 ?
PAFAH2 FP inh: 0; ASAP1 GAP inh: -1; PAFAH1B3 inh: 5; pPAFAH FP inh: 31*; ARFGAP1 inhibitor: -4; PAFAH1B2 inh: 0

How did Cc1nc(Nc2ccccc2)sc1-c1ccccc1 do in these assays?
PAFAH2 FP inh: 2; ASAP1 GAP inh: 13; PAFAH1B3 inh: 5; pPAFAH FP inh: 27*; ARFGAP1 inhibitor: 18; PAFAH1B2 inh: 7

How did Fc1ccc(C2=Nc3cccc4cccc(c34)N2)cc1 do in these assays?
PAFAH2 FP inh: 1; ASAP1 GAP inh: -1; PAFAH1B3 inh: 12; pPAFAH FP inh: 12; ARFGAP1 inhibitor: -11; PAFAH1B2 inh: -2

How did COC(=O)[C@@]1(Cc2ccccc2)[C@H]2C(=O)N(C)C(=O)[C@H]2[C@H]2CN(C)C(=NCc3ccccc3)N21 do in these assays?
PAFAH2 FP inh: 2; ASAP1 GAP inh: 1; PAFAH1B3 inh: 3; ARFGAP1 inhibitor: -6; PAFAH1B2 inh: 4

How did CN(Cc1ccccc1)C(=O)CN1C(=O)NC2(CCCc3sccc32)C1=O (stereo unspecified) do in these assays?
ASAP1 GAP inh: 6; ARFGAP1 inhibitor: -13

What do the screens show for `CCCCCC(=O)Nc1cc(S(=O)(=O)O)cc2cc(S(=O)(=O)O)cc(O)c12`?
PAFAH2 FP inh: 57*; ASAP1 GAP inh: -5; PAFAH1B3 inh: 35*; ARFGAP1 inhibitor: -21; PAFAH1B2 inh: 17

How did O=C(CSc1n[nH]c(-c2ccc(S(=O)(=O)NC3CCCCC3)cc2)n1)N1CCCC1 do in these assays?
PAFAH2 FP inh: 3; ASAP1 GAP inh: -6; PAFAH1B3 inh: 10; pPAFAH FP inh: 28*; ARFGAP1 inhibitor: -4; PAFAH1B2 inh: 13

How did COc1ccc(-c2cc(CNc3nc4cc(-c5ccccc5C)sc4c(=O)n3C)on2)cc1 do in these assays?
ASAP1 GAP inh: 11; ARFGAP1 inhibitor: 12

What do the screens show for `CCN1CCN(c2ccc(S(=O)(=O)N3CCOCC3)cc2NC(=O)C2CCC(C(C)(C)C)CC2)CC1` (stereo unspecified)?
PAFAH2 FP inh: 11; ASAP1 GAP inh: 5; PAFAH1B3 inh: 3; ARFGAP1 inhibitor: -8; PAFAH1B2 inh: 2

How did CCOC(=O)N1CCN(S(=O)(=O)c2ccc(C(=O)NNc3nc4c(C)cc(C)cc4s3)cc2)CC1 do in these assays?
ASAP1 GAP inh: 14; pPAFAH FP inh: 32*; ARFGAP1 inhibitor: 19

How did CN(C)c1cccc(C(=O)N2CCCC(CCC(=O)N3CCN(c4ccccn4)CC3)C2)c1 (stereo unspecified) do in these assays?
PAFAH2 FP inh: -2; ASAP1 GAP inh: -4; PAFAH1B3 inh: 1; pPAFAH FP inh: 0; ARFGAP1 inhibitor: -11; PAFAH1B2 inh: 0

How did COc1ccc(CNc2oc(COc3ccc(Cl)cc3)nc2C#N)cc1 do in these assays?
PAFAH2 FP inh: -6; ASAP1 GAP inh: 2; PAFAH1B3 inh: -4; pPAFAH FP inh: -4; ARFGAP1 inhibitor: 5; PAFAH1B2 inh: 28*

Results for Cc1nc2nc(C(F)(F)F)[nH]c2nc1C ?
ASAP1 GAP inh: 5; ARFGAP1 inhibitor: -2

Results for Cc1ccccc1Nc1cc2ccccc2c(=O)[nH]1 ?
PAFAH2 FP inh: 10; PAFAH1B3 inh: 54*; pPAFAH FP inh: 4; PAFAH1B2 inh: 9

How did O=C(O)c1ccc(N2N=C(c3ccccc3)CC2c2ccccc2)cc1 (stereo unspecified) do in these assays?
PAFAH2 FP inh: 2; ASAP1 GAP inh: -2; PAFAH1B3 inh: -7; pPAFAH FP inh: 32*; ARFGAP1 inhibitor: -12; PAFAH1B2 inh: -2

High-throughput results from PubChem BioAssay.
